In ChEMBL document CHEMBL1132218, “3-Amino-5-phenoxythiophenes: syntheses and structure-function studies of a novel class of inhibitors of cellular L-triiodothyronine uptake” (J Med Chem, 1999):

Columns and labels:
[1] = Partition coefficient (logP); assay type: physicochemical; details: octanol/water
Summary of the method: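 Octanol–water partition coefficient calculated computationally, not measured experimentally.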

HepG2 = test: Compound was tested for inhibition of L-T3 (triiodothyronine) uptake in human HepG2 hepatoma cells at 10e-5 M; assay type: functional
Summary of the method: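 HepG2 cells kept in DMEM with 10% FCS at 37 °C, grown to confluence (2×10⁶ cells/well), then serum-free overnight. Incubated 2 min at 37 °C in DMEM with 10^-11 M [¹²⁵I]-L-T₃; solvent-matched controls; nondisplaceable uptake from duplicates with 10^-5 M unlabeled L-T₃. Five PBS (pH 7.4) washes at room temperature, 0.1 M NaOH harvest, cell-associated radioactivity counted.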

| logP [1] | Structure (SMILES) | inhibition at 10 µM (HepG2) [%] |
| --- | --- | --- |
| 5.03 | Cc1cccc(Oc2sc(C(=O)c3ccc([N+](=O)[O-])cc3)c(N)c2C#N)c1 | 16 |
| 3.66 | COC(=O)c1sc(Oc2ccccc2)c(C#N)c1N | 41 |
| 4.16 | COC(=O)c1sc(Oc2cccc(C)c2)c(C#N)c1N | 19 |
| 3.04 | Cc1cccc(Oc2sc(C#N)c(N)c2C#N)c1 | 26 |
| 5.25 | Cc1cccc(Oc2sc(C(=O)c3ccccc3)c(N)c2C#N)c1 | 57 |
| 4.53 | N#Cc1c(Oc2ccccc2)sc(C(=O)c2ccc([N+](=O)[O-])cc2)c1N | 18 |
| 2.19 | N#Cc1c(Oc2ccccc2)sc(C(N)=O)c1N | 14 |
| 3.61 | COC(=O)c1sc(Oc2cccc(C)c2)c(C(N)=O)c1N | 40 |
| 4.75 | N#Cc1c(Oc2ccccc2)sc(C(=O)c2ccccc2)c1N | 61 |
| 3.11 | COC(=O)c1sc(Oc2ccccc2)c(C(N)=O)c1N | 26 |
| 2.69 | Cc1cccc(Oc2sc(C(N)=O)c(N)c2C#N)c1 | 23 |
| 3.6 | NC(=O)c1c(Oc2ccccc2)sc(C(=O)c2ccccc2)c1N | 60 |
| 2.54 | N#Cc1sc(Oc2ccccc2)c(C#N)c1N | 21 |
